For data set [1], the target named is T1, Dihydroorotate dehydrogenase (Plasmodium falciparum, UniProt Q54A96).
T1 sequence (Q54A96 whole entry): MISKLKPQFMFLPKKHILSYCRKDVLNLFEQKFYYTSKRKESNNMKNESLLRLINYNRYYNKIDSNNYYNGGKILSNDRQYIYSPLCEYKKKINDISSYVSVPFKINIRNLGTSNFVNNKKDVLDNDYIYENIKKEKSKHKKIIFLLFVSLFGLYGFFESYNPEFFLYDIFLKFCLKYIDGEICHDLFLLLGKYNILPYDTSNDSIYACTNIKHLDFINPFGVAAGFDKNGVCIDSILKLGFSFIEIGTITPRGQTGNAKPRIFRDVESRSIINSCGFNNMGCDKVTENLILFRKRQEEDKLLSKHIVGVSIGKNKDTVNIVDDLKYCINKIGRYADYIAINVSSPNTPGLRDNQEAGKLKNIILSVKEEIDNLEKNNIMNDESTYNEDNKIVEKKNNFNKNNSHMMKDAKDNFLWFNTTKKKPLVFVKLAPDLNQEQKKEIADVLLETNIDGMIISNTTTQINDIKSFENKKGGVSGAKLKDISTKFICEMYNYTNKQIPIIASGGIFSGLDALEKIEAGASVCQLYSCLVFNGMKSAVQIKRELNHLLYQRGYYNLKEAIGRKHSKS
The data set can be described thus: Inhibition of Plasmodium falciparum recombinant N-terminal His6-tagged DHODH (159-569 residues) expressed in Escherichia coli BL21(DE3) using DHO as substrate measured every min for 5 mins by DCPI dye-based photometric analysis. In outline:
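N-terminally truncated recombinant enzyme, His-tag IMAC then size exclusion purified, in 50 mM Tris/HCl pH 7.8, 150 mM KCl, 0.1% Triton X-100 with 60 μM DCIP and 20 μM decylubiquinone. Started with 200 μM DHO; initial rate from DCIP absorbance at 600 nm over the first 5 min. IC50 is mean ± SE of three experiments.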

The target in data set [2] is Dihydroorotate dehydrogenase (quinone), mitochondrial (Homo sapiens, UniProt Q02127). Kind of data set: Inhibition of human recombinant N-terminal GST-tagged DHODH (31 to 395 residues) expressed in Escherichia coli BL21(DE3) using DHO as substrate preincubated for 5 mins followed by substrate addition and measured for 5 mins by DCPI dye-based assay. In outline:
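GST-fused enzyme from E. coli, glutathione-affinity purified. Pre-incubated 5 min at 37°C in Tris buffer pH 8.0 with 100 μM coenzyme Q10, 50 μM DCIP and compounds (0.1% DMSO final). Started with 500 μM DHO; DCIP reduction followed at 650 nm over the first 5 min. IC50 is mean ± SE of three experiments.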

The nature of data set [3]: Selectivity ratio of IC50 for human recombinant DHODH to IC50 for Plasmodium falciparum recombinant DHODH.
Another data set concerns Plasmodium falciparum. Kind of data set: Anti-plasmodial activity against synchronized ring stage Plasmodium falciparum 3D7 infected in human erythrocytes assessed as reduction in parasitemia after 48 hrs by Sybr Green I dye-based flow cytometric analysis. The data set is classed as functional, organism-based. The conditions noted are these: 3D7, 48 h. In outline: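 Parasites kept in O+ human erythrocytes in RPMI 1640 with HEPES pH 7.3, glutamine, glucose, gentamicin, 0.5mM hypoxanthine and 10% human serum, 4% hematocrit, 37°C in 1% O2/5% CO2. Sorbitol-synchronized rings; 1:2 serial dilutions from 300µM at 2% hematocrit, 1-2% parasitemia, 48h. SybrGreen I flow cytometry; triplicate points fitted to log[I] vs response for EC50.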

Data set [4] in a line: Cytotoxicity against African green monkey COS7 cells after 48 hrs by MTT assay. As to conditions: chlorocebus aethiops, COS-7 cells. The class given is cell-based. An outline of the steps: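 COS-7 cells in DMEM with 10% heat-inactivated FBS and gentamicin, 37°C, 5% CO2. Seeded at 10⁴ cells/well and left 16 h to adhere. Compounds added at several concentrations for 48 h. MTT added for 4 h, formazan dissolved in acidified Triton/isopropanol, OD read at 570 nm. CC50 from viability relative to control, given with 95% confidence interval of the fit.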

Data set [5] in a line: Dissociation constant, pKa of the compound by potentiometric analysis. The class given is physicochemical.

Molecules are shown by their SMILES.

Chain of Dihydroorotate dehydrogenase (quinone), mitochondrial (Q02127 whole entry, the tested form may be a part): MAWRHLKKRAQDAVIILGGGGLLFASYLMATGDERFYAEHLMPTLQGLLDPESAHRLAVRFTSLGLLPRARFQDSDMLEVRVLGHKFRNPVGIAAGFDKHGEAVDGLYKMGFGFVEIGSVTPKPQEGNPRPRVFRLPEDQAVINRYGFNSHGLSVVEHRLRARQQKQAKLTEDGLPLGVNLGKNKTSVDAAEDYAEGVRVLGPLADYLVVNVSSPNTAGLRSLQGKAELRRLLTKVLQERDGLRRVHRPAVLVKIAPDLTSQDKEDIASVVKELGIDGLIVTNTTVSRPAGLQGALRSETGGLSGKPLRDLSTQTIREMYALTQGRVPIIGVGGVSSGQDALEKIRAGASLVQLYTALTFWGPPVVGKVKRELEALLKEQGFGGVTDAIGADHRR

Turning to `CN(Cc1c(C(=O)O)c(O)nn1C)c1ccccc1`, the half-maximal inhibitory concentration (IC50) in data set [1] is 23 µM; in data set [2], more than 250 µM. Further, in data set [3], the Ratio IC50 was more than 10.
With `Cn1nc(O)c(C(=O)O)c1COc1ccc(C(F)(F)F)cc1`, the IC50 is 5.3 µM in data set [1] and not below 200 µM in data set [2]. Further, the EC50 with Plasmodium falciparum came out at 26.7 µM. In addition, half-maximal cytotoxicity in data set [4] (CC50 at 48 h) was put at 152 µM.
For `Cn1nc(O)c(C(=O)O)c1CNc1ccccc1`, the IC50 in data set [1] is 16 µM; in data set [2], more than 250 µM. Besides, the Ratio IC50 in data set [3] is more than 16.
For the compound `Cn1nc(O)c(C(N)=O)c1COc1ccccc1`, the IC50 in data set [1] was more than 250 µM.
For the compound `Cc1c(C(=O)NCC(c2ccccc2)c2ccccc2)c(O)nn1C`, the IC50 in data set [1] was more than 250 µM. In data set [5], this compound gave a pKa of 6.54.
As to `CCOC(=O)c1c(O)nn(C)c1COc1ccccc1`, the IC50 in data set [1] is more than 250 µM.
Consider `O=C(NCC(c1ccccc1)c1ccccc1)c1nsnc1O`, for which the results for the IC50 in data set [1] and in data set [2] were 12 µM and more than 200 µM, respectively. Besides, the EC50 in the data set on Plasmodium falciparum turned out to be 35.9 µM. Further, the CC50 at 48 h in data set [4] turned out to be 190 µM. Further, the pKa in data set [5] was found to be 3.72.
For the compound `Cn1nc(O)c(C(=O)O)c1COc1ccccc1`, the IC50 is 19 µM in data set [1] and more than 250 µM in data set [2]. In data set [3], the Ratio IC50 is more than 13.
As to `O=C(NCc1ccccc1)c1nsnc1O`, the IC50 in data set [1] is 35 µM; in data set [2] it was more than 200 µM. The Ratio IC50 in data set [3] was more than 6. Also, the pKa in data set [5] was found to be 3.69.
Take `Cn1nc(OCC2CC2)c(C(=O)O)c1COc1ccccc1`: the IC50 in data set [1] is more than 250 µM.
As to `Cn1nc(O)c(C(=O)O)c1CSc1ccccc1`, the IC50 in data set [1] was 25 µM; in data set [2], more than 250 µM. Also, in data set [3], the Ratio IC50 was more than 10.
On to `Cn1cc(C(=O)NCC(c2ccccc2)c2ccccc2)c(O)n1`, for which the concentration for half-maximal inhibition (IC50) in data set [1] was more than 250 µM. In addition, the pKa in data set [5] was 6.42.
As for `Cn1nc(O)c(C(=O)O)c1COc1cccc(C(F)(F)F)c1`, the IC50 in data set [1] was 2.8 µM; in data set [2], not below 200 µM. Also, the EC50 in the data set on Plasmodium falciparum was found to be 40.7 µM. Further, the CC50 at 48 h in data set [4] turned out to be 167 µM.
Consider `CCOc1nn(C)c(COc2ccccc2)c1C(=O)O`, for which the IC50 in data set [1] is more than 250 µM.
`Cn1nc(OCc2ccccc2)c(C(=O)O)c1COc1ccccc1`: in data set [1], the IC50 is more than 250 µM.
In the case of `O=C(NCC(c1ccccc1)c1ccccc1)c1nonc1O`, the IC50 in data set [1] was 75 µM; in data set [2] it was more than 200 µM. Besides, the Ratio IC50 in data set [3] is more than 3. This compound also showed a pKa in data set [5] of 3.33.

The record behind these values is ChEMBL document CHEMBL4330080, “Hydroxyazole scaffold-based Plasmodium falciparum dihydroorotate dehydrogenase inhibitors: Synthesis, biological evaluation and X-ray structural studies” (Eur J Med Chem, 2019).
